Test results as given in publication PMC8995400 (Drug delivery and translational research, 2021).
Values belong to the compound of their own block, whether it stands above or below them.

Experiments:
Hec50co cells [1] = test: Cell viability; assay type: cell-based, human; settings: PD98059 alone
[2] = Biodistribution of PD98059 in mouse organs after IV injection; assay type: in vivo, BALB/CJ mice; settings: mice; for AUC0-6: IV
Outline: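 BALB/CJ mice (8 weeks, 20–23 g) got 113 μg test compound as solution, or as loaded PAMAM-coated PLGA-PEG nanoparticles (3 mg, equivalent dose), IV retro-orbitally. Organs were taken at 5–360 min, rinsed, bead-homogenised in PBS with 7-hydroxyflavone internal standard, and ethyl acetate-extracted. Levels were measured by C18 HPLC-UV at 320 nm against the area ratio to standard. n = 3, mean ± SD.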

[3] = Plasma pharmacokinetics after IV injection in mice; assay type: in vivo, BALB/CJ mice; settings: for C0 / clearance / MRT inf / half-life / Vd: BALB/CJ, mouse, iv, 113 ug; for clearance: Cl; for MRT inf: MRT0-inf; for Vd: Vss
Outline: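 Same IV dosing of mice (113 μg, solution or nanoparticle-loaded), sampled 5, 30, 60, 120, 180 and 360 min. Blood was spun at 10,600 xg for 5 min, and plasma was extracted and assayed by C18 HPLC-UV (methanol:water 70:30, 0.1% TFA, 320 nm). Concentration–time data were analysed in PK Solver by non-compartmental, 1- and 2-compartment models. n = 3, mean ± SD.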

[4] = in 24 h; cited from earlier work
Hec50co cells [5] = test: Cell cycle analysis by flow cytometry; assay type: cell-based, human
Outline: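 Hec50co cells seeded at 5×10^3 cells/well in complete DMEM and held 24 hr at 37°C, 5% CO2. They were then exposed 24 hr to taxane (5 or 10 nM), MEK inhibitor (25 μM) or both. Cells were PBS-washed, trypsinized, fixed in ice-cold 70% ethanol 30 min at 4°C, then taken up in PBS with 1% NP40 and 100 μg/mL RNase at 37°C for 30 min. Flow cytometry gave % cells per phase; mean ± SD, n = 3.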

[6] = rats, 2-compartment open model; cited from earlier work
[7] = Non compartment model, IV, mice
[8] = One-compartment model, IV, mice
[9] = Two-compartment model, IV, mice

maximum PD98059 level in the brain ([2]; 5 minutes following IV injection): about 3 μg/g
AUC0-6 ([2]; Brain): 334.25 μg x min/mL
AUC0-6 ([2]; Heart): 160.37 μg x min/mL
AUC0-6 ([2]; Kidney): 301.47 μg x min/mL
AUC0-6 ([2]; Liver): 125.38 μg x min/mL
AUC0-6 ([2]; Lung): 459.51 μg x min/mL
AUC0-6 ([2]; Muscle): 129.86 μg x min/mL
AUC0-6 ([2]; Pancreas): 177.37 μg x min/mL
AUC0-6 ([2]; Spleen): 129.72 μg x min/mL
C0 ([3]; C0, Non compartment model, mice): 2910 ng/mL
C0 ([3]; C0, One-compartment model, mice): 2630 ng/mL
C0 ([3]; C0, Two-compartment model, mice): 3150 ng/mL
clearance ([3]; Non compartment model, mice): 0.31 mL/min
clearance ([3]; One-compartment model, mice): 1.25 mL/min
clearance ([3]; Two-compartment model, mice): 0.29 mL/min
MRT inf ([3]; Non compartment model, mice): 7.29 h
MRT inf ([3]; One-compartment model, mice): 0.503 h
MRT inf ([3]; Two-compartment model, mice): 9.26 h
half-life ([3]; T1/2(α), Two-compartment model, mice): 0.151 h
half-life ([3]; T1/2(β), Two-compartment model, mice): 7.13 h
half-life ([3]; T1/2, Non compartment model, mice): 5.25 h
half-life ([3]; T1/2, One-compartment model, mice): 0.348 h
Vd [3, 7]: 0.136 L
Vd [3, 8]: 0.0379 L
Vd [3, 9]: 0.163 L
K ([3]; Non compartment model, IV 113 μg PD98059, mice): 0.0022 min⁻¹
AUC0-inf [3, 7]: 320.68 μg x min/mL
AUC0-t [3, 7]: 175.72 μg x min/mL
AUMC0-inf [3, 7]: 140,206.69 μg x min^2/mL
V [3, 7]: 141.65 mL
AUC0-inf [3, 8]: 79.61 μg x min/mL
AUC0-t [3, 8]: 79.61 μg x min/mL
AUMC0-inf [3, 8]: 2,402.29 μg x min^2/mL
K [3, 8]: 0.033 min⁻¹
V [3, 8]: 37.90 mL
A [3, 9]: 2.65 µg/mL
AUC0-inf [3, 9]: 340.78 μg x min/mL
AUC0-t [3, 9]: 170.01 μg x min/mL
AUMC0-inf [3, 9]: 189,279.12 μg x min^2/mL
B [3, 9]: 0.49 µg/mL
K10 [3, 9]: 0.0092 min⁻¹
K12 [3, 9]: 0.055 min⁻¹
K21 [3, 9]: 0.013 min⁻¹
V [3, 9]: 31.72 mL
α [3, 9]: 0.076 min⁻¹
β [3, 9]: 0.0016 min⁻¹
Compound: COc1cccc(-c2cc(=O)c3ccccc3o2)c1N [PD98059, 2-(2-Amino-3-methoxyphenyl)-4H-1-benzopyran-4-one]
cytotoxicity (Hec50co cells [1]; 5 μM): 3.8%
cytotoxicity (Hec50co cells [1]; 10 μM): 5.3%
cytotoxicity (Hec50co cells [1]; 25 μM): 17%
free PD98059 dissolved [4]: more than 80%
cells at the G0/G1 phase (Hec50co cells [5]; 25 μM PD98059, 24 hr): 63.04%
distribution half-life [6]: less than 10 minutes

Compound: CC(=O)O[C@H]1C(=O)[C@@]2(C)[C@H]([C@H](OC(=O)c3ccccc3)[C@]3(O)C[C@H](OC(=O)[C@H](O)[C@@H](NC(=O)c4ccccc4)c4ccccc4)C(C)=C1C3(C)C)[C@]1(OC(C)=O)CO[C@@H]1C[C@@H]2O [PTX, paclitaxel]
cells at the G2/M phase (Hec50co cells [5]; 5 nM PTX + 25 μM PD98059, 24 hr): 42.15%
cells at the G2/M phase (Hec50co cells [5]; 5 nM PTX, 24 hr): 37.2%
cells at the G2/M phase (Hec50co cells [5]; 10 nM PTX + 25 μM PD98059, 24 hr): 74.99%
cells at the G2/M phase (Hec50co cells [5]; 10 nM PTX, 24 hr): 45.74%
